Measured values reported in ChEMBL document CHEMBL3286182, “4-aminoquinolone piperidine amides: noncovalent inhibitors of DprE1 with long residence time and potent antimycobacterial activity” (J Med Chem, 2014).
In brackets after ≈: the same amount, converted by molar mass. Activity calls are given as the source filed them. No cut-off for these calls is given here.

How the values were obtained:
[1] = tested on: Mycolicibacterium smegmatis; assay: Binding affinity to Mycobacterium smegmatis recombinant DprE1 assessed as residence time
Method in brief: (§1)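 Progress curves (fluorescence vs time) recorded at several inhibitor concentrations with 75 nM Msm DprE1 in the FAD/HRP/Amplex Red coupled assay, pH 8.5, 25 °C. A single-step reversible slow-binding model was fitted globally, with vs and vi fitted per concentration and koff and Kiapp shared. Half-life and residence time were derived from koff.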

[2] = tested on: Staphylococcus aureus; assay: Antimicrobial activity against Staphylococcus aureus ARC517 at 100 uM; format: functional, organism-based
Method in brief: (§2)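 Nonmycobacterial panel of Candida albicans, Gram-negative and Gram-positive pathogens.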

[3] = target: T1, Cytochrome P450 1A2 (Homo sapiens, UniProt P05177); assay: Inhibition of CYP1A2 (unknown origin); format: ADME
T1 sequence (P05177 whole entry): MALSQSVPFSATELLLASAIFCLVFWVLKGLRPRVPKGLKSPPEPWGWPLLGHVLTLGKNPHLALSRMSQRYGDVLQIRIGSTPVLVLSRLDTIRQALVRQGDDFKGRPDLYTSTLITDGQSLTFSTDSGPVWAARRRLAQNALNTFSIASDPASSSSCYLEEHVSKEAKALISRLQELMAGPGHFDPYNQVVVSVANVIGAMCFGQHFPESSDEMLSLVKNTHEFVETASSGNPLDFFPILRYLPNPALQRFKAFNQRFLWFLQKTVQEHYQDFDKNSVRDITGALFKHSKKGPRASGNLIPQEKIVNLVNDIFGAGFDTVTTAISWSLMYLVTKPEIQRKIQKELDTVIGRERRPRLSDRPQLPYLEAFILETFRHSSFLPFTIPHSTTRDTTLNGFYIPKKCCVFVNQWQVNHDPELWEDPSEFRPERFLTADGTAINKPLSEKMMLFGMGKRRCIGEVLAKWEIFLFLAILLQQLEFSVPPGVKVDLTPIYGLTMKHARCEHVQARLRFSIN
Method in brief: (§3)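 CYP inhibition IC50 measured on isoforms CYP3A4, CYP2D6, CYP2C9, CYP2C19 and CYP1A2.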

[4] = tested on: Mycobacterium tuberculosis; assay: Antimycobacterial activity against Mycobacterium tuberculosis over expressing TopA after 5 days by standard microdilution method; format: functional; settings: 120 h
[5] = Inhibition of Mycobacterium smegmatis DprE1 Y321H mutant using farnesylphosphoryl-beta-D-ribofuranose as substrate assessed as conversion of amplex red to resorufin after 30 mins; design: species or system Mycolicibacterium smegmatis
Method in brief: (§4)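 Recombinant M. smegmatis DprE1 (thioredoxin-6His fusion), wild type or Y321H, 75 nM. Enzyme was preincubated 30 min in FAD assay mix: 50 mM glycylglycine pH 8.5, 200 mM potassium glutamate, 10 μM FAD, 0.002% Brij-35, 2% DMSO. Reaction was started with 300 μM farnesylphosphoryl-β-D-ribofuranose, 0.01 mg/mL HRP and 50 μM amplex red at 25 °C.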

[6] = tested on: Haemophilus influenzae; assay: Antimicrobial activity against Haemophilus influenzae ARC446 at 100 uM; format: functional, organism-based; method in brief: as §2
[7] = tested on: Mycolicibacterium smegmatis; assay: Antimicrobial activity against Mycobacterium smegmatis mc2155 at 100 uM; format: functional, organism-based; settings: str. MC2 155
[8] = Permeability of the compound from basolateral to apical side in human Caco2 cells; format: ADME, cell-based; settings: Caco-2, read-out: permeability
[9] = tested on: Pseudomonas aeruginosa; assay: Antimicrobial activity against Pseudomonas aeruginosa ARC546 at 100 uM; format: functional, organism-based; method in brief: as §2
[10] = tested on: Mycobacterium tuberculosis; assay: Antimycobacterial activity against Mycobacterium tuberculosis over expressing DprE1 after 5 days by standard microdilution method; format: functional; settings: 120 h
[11] = tested on: Escherichia coli; assay: Antimicrobial activity against Escherichia coli ARC523 at 100 uM; format: functional, organism-based; method in brief: as §2
[12] = Cytotoxicity against human A549 cells after 72 hrs by resazurin based fluorescence assay; format: cell-based; settings: read-out: MIC
Method in brief: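 Cytotoxicity read as MMIC, the MIC on the A549 cell line.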

[13] = tested on: Mycobacterium tuberculosis; assay: Antimycobacterial activity against Mycobacterium tuberculosis over expressing InhA after 5 days by standard microdilution method; format: functional; settings: 120 h
[14] = target: Mu-type opioid receptor (Homo sapiens, UniProt P35372); assay: Inhibition of mu opioid receptor (unknown origin)
Mu-type opioid receptor, sequence (P35372 whole entry): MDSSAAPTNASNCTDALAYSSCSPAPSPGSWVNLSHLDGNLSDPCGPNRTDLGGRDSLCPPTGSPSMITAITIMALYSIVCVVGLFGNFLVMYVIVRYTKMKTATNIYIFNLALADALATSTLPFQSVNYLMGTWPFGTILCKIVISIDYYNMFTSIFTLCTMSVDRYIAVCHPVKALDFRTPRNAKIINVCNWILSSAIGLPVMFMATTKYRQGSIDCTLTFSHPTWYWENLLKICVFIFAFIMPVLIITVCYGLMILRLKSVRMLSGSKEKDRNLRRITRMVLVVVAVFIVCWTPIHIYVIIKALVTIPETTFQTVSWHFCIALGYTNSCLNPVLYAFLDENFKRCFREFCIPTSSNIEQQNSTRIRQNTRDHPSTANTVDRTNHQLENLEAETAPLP
Method in brief: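 Secondary pharmacology panel of binding, enzyme and functional assays covering 24 molecular targets. Activity recorded as a defined Ki/IC50/EC50.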

[15] = Solubility of the compound in 0.1 M phosphate buffer at pH 7.4 after 24 hrs by UV and MS analysis; format: physicochemical
[16] = target: Cytochrome P450 2C19 (Homo sapiens, UniProt P33261); assay: Inhibition of CYP2C19 (unknown origin); format: ADME; method in brief: as §3
Cytochrome P450 2C19, sequence (P33261 whole entry): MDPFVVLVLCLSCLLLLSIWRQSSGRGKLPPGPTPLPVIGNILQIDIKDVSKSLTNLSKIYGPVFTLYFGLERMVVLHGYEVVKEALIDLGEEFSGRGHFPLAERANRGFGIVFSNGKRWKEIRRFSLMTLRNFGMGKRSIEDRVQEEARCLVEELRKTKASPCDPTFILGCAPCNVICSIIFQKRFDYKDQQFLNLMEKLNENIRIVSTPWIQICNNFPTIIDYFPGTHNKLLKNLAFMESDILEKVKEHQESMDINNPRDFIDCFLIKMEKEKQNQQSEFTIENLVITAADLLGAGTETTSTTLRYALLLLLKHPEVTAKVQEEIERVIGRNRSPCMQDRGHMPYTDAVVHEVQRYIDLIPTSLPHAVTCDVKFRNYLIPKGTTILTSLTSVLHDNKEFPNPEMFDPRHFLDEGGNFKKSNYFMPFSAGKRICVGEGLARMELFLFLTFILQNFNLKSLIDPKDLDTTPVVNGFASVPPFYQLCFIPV

[17] = Inhibition of Mycobacterium smegmatis recombinant DprE1 using farnesylphosphoryl-beta-D-ribofuranose as substrate assessed as conversion of amplex red to resorufin after 30 mins; design: species or system Mycolicibacterium smegmatis
Method in brief: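 Msm DprE1 (thioredoxin-6His fusion of Msm Rv3790) at 75 nM, preincubated 30 min with 10 μM FAD. Buffer: 50 mM glycylglycine pH 8.5, 200 mM potassium glutamate, 0.002% Brij-35, 2% DMSO, 25 °C. Started with 300 μM farnesylphosphoryl-β-D-ribofuranose, 0.01 mg/mL HRP and 50 μM Amplex Red.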

[18] = target: Voltage-gated inwardly rectifying potassium channel KCNH2 (Homo sapiens, UniProt Q12809); assay: Inhibition of human ERG by medium-throughput electrophysiology
Voltage-gated inwardly rectifying potassium channel KCNH2, sequence (Q12809 whole entry): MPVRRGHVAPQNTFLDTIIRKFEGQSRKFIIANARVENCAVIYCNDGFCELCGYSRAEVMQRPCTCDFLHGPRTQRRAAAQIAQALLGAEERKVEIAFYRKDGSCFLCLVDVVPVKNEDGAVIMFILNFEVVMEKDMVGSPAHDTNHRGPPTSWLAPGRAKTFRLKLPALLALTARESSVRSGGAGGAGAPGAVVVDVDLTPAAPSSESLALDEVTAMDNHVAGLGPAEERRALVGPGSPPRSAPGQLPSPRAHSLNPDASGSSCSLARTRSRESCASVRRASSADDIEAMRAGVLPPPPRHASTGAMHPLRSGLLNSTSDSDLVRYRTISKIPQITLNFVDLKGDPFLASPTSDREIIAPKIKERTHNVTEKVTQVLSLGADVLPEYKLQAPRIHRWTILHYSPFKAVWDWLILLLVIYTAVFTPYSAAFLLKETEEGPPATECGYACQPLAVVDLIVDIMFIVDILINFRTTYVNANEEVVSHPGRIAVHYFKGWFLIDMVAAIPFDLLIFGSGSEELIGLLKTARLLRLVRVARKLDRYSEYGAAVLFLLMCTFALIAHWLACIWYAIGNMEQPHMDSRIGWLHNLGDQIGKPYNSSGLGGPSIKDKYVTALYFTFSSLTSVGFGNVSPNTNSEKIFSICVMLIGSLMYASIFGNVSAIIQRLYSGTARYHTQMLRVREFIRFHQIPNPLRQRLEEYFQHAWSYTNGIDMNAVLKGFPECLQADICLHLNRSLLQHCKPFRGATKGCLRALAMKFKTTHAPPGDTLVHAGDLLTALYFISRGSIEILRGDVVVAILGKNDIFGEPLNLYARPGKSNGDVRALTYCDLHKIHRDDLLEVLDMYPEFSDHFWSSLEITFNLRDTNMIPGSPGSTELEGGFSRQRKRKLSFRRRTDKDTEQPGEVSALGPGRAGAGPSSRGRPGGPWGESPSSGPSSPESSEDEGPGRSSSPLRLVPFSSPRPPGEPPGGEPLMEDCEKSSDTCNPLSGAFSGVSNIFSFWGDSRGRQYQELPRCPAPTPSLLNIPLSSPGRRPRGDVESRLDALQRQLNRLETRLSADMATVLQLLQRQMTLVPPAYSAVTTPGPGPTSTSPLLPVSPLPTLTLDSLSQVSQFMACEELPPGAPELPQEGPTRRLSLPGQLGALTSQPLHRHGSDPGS

[19] = Intrinsic clearance in human liver microsomes at 1 uM up to 30 mins by LC-MS/MS analysis; format: ADME; settings: read-out: CLH
[20] = tested on: Mycobacterium tuberculosis; assay: Antimycobacterial activity against Mycobacterium tuberculosis H37Rv at >MIC after 21 to 28 days; format: functional
[21] = tested on: Mycolicibacterium smegmatis; assay: Antimicrobial activity against Mycobacterium smegmatis ATCC 607 at 100 uM; format: functional, organism-based
[22] = target: Cytochrome P450 2C9 (Homo sapiens, UniProt P11712); assay: Inhibition of CYP2C9 (unknown origin); format: ADME; method in brief: as §3
Cytochrome P450 2C9, sequence (P11712 whole entry): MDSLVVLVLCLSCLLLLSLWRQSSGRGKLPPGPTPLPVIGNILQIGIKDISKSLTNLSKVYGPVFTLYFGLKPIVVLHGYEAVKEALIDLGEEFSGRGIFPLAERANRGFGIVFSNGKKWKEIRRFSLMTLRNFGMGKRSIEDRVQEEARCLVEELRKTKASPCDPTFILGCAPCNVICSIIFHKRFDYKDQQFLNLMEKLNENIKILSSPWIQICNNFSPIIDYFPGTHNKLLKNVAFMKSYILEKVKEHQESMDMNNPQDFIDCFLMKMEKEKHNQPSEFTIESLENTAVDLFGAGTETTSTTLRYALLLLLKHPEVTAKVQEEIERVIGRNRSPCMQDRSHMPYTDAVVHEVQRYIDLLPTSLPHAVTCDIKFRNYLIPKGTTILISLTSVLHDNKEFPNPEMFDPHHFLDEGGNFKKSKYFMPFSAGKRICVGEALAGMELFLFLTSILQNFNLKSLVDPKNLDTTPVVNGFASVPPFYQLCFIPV

[23] = Octanol-water partition coefficient, log D of the compound by shake-flask method; format: physicochemical
[24] = tested on: Klebsiella pneumoniae; assay: Antimicrobial activity against Klebsiella pneumoniae ARC1865 at 100 uM; format: functional, organism-based; method in brief: as §2
[25] = Intrinsic clearance in rat cryopreserved hepatocytes assessed per 10^6 cells at 1 uM up to 120 mins by LC-MS/MS analysis; format: ADME, cell-based, Hepatocyte; settings: read-out: CLH
[26] = tested on: Mycolicibacterium smegmatis; assay: Binding affinity to Mycobacterium smegmatis recombinant DprE1 assessed as dissociation constant; method in brief: as §1
[27] = tested on: Escherichia coli; assay: Antimicrobial activity against Escherichia coli ARC524 at 100 uM; format: functional, organism-based; method in brief: as §2
[28] = tested on: Haemophilus influenzae; assay: Antimicrobial activity against Haemophilus influenzae ARC158 at 100 uM; format: functional, organism-based; method in brief: as §2
[29] = target: Cytochrome P450 2D6 (Homo sapiens, UniProt P10635); assay: Inhibition of CYP2D6 (unknown origin); format: ADME; method in brief: as §3
Cytochrome P450 2D6, sequence (P10635 whole entry): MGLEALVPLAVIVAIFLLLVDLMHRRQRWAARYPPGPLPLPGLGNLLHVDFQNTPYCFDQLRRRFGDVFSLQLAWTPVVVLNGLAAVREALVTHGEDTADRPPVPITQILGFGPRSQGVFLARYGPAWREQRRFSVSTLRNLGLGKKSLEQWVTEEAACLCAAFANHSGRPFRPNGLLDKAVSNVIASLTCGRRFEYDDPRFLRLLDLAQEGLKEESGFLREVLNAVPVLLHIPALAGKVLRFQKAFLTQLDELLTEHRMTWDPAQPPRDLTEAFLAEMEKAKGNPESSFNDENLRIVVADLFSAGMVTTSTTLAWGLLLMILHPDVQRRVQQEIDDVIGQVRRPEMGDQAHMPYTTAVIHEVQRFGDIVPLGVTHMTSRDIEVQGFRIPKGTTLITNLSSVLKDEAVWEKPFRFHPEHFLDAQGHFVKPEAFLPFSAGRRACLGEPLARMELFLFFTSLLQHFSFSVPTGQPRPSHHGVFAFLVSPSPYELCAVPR

[30] = tested on: Mycolicibacterium smegmatis; assay: Ratio of IC50 for Mycobacterium smegmatis DprE1 Y321H mutant to IC50 for Mycobacterium smegmatis recombinant wild type DprE1; method in brief: as §4
[31] = tested on: Mycolicibacterium smegmatis; assay: Binding affinity to Mycobacterium smegmatis recombinant DprE1 assessed as half life; method in brief: as §1
[32] = target: Cytochrome P450 3A4 (Homo sapiens, UniProt P08684); assay: Inhibition of CYP3A4 (unknown origin); format: ADME; method in brief: as §3
Cytochrome P450 3A4, sequence (P08684 whole entry): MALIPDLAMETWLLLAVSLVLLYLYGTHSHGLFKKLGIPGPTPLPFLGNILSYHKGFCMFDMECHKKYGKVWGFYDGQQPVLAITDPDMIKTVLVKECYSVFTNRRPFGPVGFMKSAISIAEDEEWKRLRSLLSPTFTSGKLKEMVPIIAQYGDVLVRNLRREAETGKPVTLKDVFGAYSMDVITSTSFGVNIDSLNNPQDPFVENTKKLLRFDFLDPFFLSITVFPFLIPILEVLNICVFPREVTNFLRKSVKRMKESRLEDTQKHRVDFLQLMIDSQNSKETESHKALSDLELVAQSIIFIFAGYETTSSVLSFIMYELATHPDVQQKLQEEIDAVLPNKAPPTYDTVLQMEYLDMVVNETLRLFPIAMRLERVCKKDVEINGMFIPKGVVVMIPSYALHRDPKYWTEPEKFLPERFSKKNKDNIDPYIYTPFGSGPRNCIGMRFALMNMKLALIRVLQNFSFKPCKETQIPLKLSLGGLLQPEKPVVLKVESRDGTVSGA

[33] = Fraction unbound in human plasma at 20 uM after 18 hrs by equilibrium dialysis method; format: ADME, cell-free
[34] = tested on: Streptococcus pneumoniae; assay: Antimicrobial activity against Streptococcus pneumoniae ARC548 at 100 uM; format: functional, organism-based; method in brief: as §2
[35] = tested on: Mycobacterium tuberculosis; assay: Antimycobacterial activity against Mycobacterium tuberculosis over expressing PimA after 5 days by standard microdilution method; format: functional; settings: 120 h
[36] = tested on: Mycobacterium tuberculosis; assay: Antimycobacterial activity against Mycobacterium tuberculosis H37Rv after 5 days by standard microdilution method; format: functional; settings: 120 h
[37] = tested on: Pseudomonas aeruginosa; assay: Antimicrobial activity against Pseudomonas aeruginosa ARC545 at 100 uM; format: functional, organism-based; method in brief: as §2
[38] = tested on: Candida albicans; assay: Antimicrobial activity against Candida albicans ARC527 at 100 uM; format: functional, organism-based; method in brief: as §2
[39] = Permeability of the compound from apical to basolateral side in human Caco2 cells; format: ADME, cell-based; settings: Caco-2, read-out: permeability
[40] = tested on: Mycobacterium tuberculosis; assay: Antimycobacterial activity against Mycobacterium tuberculosis H37Rv under hypoxic condition after 6 days by resazurin assay; format: functional; settings: 144 h

Cn1ncc(C(=O)N2CCC(Nc3cc(=O)[nH]c4ccccc34)CC2)c1Cl
TIME [1]: 1.73 h | Activity [2]: inactive | INH [3]: > 30 µM | MIC [4]: 3.1 µM (≈ 1.2 µg/mL) | IC50 [5]: > 10 µM | Activity [6]: inactive | Activity [7]: inactive | Papp B→A [8]: 14 ×10⁻⁶ cm/s | Activity [9]: inactive | MIC [10]: > 100 µM | Activity [11]: inactive | MCC at 72 h [12]: > 200 µM | MIC [13]: 6.3 µM (≈ 2.43 µg/mL) | IC50 [14]: 21.9 µM | solubility at 24 h [15]: 255 µM (≈ 98.4 µg/mL) | INH [16]: > 30 µM | IC50 [17]: 0.15 µM | IC50 [18]: > 100 µM | microsomal CLint at 1 µM [19]: < 4 µL/min/mg | MBC [20]: 6.3 µM (≈ 2.43 µg/mL) | Activity [21]: inactive | INH [22]: > 30 µM | logD [23]: 1.6 | Activity [24]: inactive | hepatocyte CLint at 1 µM [25]: 1.5 µL/min/1e6 cells | Kdiss [26]: 0.00016 s⁻¹ | Activity [27]: inactive | Activity [28]: inactive | INH [29]: > 30 µM | fold change (FC) [30]: > 63 | T1/2 [31]: 1.2 h | INH [32]: > 30 µM | fraction unbound at 18 h, 20 µM [33]: 0.3 | Activity [34]: inactive | MIC [35]: 3.1 µM (≈ 1.2 µg/mL) | MIC [36]: 6.25 µM (≈ 2.41 µg/mL) | Activity [37]: inactive | Activity [38]: inactive | Papp A→B [39]: 0.5 ×10⁻⁶ cm/s | IC80 [40]: > 100 µM
